Where “and” joins values, the source holds several entries; their conditions need not be identical. Equal entries are not always repeated. Calls of active or inactive are those of the source. The calls are words filed in the database; no cut-off is given here.
Assays:
Rattus norvegicus [1] = test: Percent inhibition of caster oil induced diarrhea in rats at a dose of 30 mg/kg peroral administration after 2 hours; format: functional; settings: route oral
Rattus norvegicus [2] = test: Percent inhibition of caster oil induced diarrhea in rats at a dose of 30 mg/kg peroral administration after 6 hours; NS=Not significant; format: functional, organism-based; parameters: dose 30 mg/kg
Rattus norvegicus [3] = test: Cardiovascular activity in normotensive rats after oral administration of 30 mg/kg after 2 hr; format: functional
How it was run: (§1)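 Female normotensive rats with left carotid artery cannulae placed under anaesthesia. The next day they received the test substance orally in 0.5% hydroxymethylcellulose/0.9% saline (10 mL/kg), or vehicle alone. Systolic blood pressure was measured from the cannula, and heart rate from the pressure-triggered tachometer, predose and at 1, 2, 4 and 6 h. Values are means; significance was judged against predose values.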

Rattus norvegicus [4] = test: Percent inhibition of caster oil induced diarrhea in rats at a dose of 10 mg/kg peroral administration after 2 hours; format: functional; settings: route oral
Rattus norvegicus [5] = test: Cardiovascular activity in normotensive rats after oral administration of 30 mg/kg after 1 hr; format: functional
How it was run: (§2)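 Female normotensive rats with left carotid artery cannulae implanted under anaesthesia; dosed orally the next day in 0.5% hydroxymethylcellulose/0.9% saline (10 mL/kg) or vehicle alone. Systolic blood pressure taken by pressure transducer before dosing and at 1, 2, 4, 6 h; heart rate from tachometer triggered by pressure signal. Mean values; significance versus predose.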

Rattus norvegicus [6] = test: Cardiovascular activity in normotensive rats at a dose of 30 mg/kg oral administration after 6 hr; format: functional; how it was run: as §1
Rattus norvegicus [7] = test: Cardiovascular activity in normotensive rats at a dose of 30 mg/kg oral administration after 2 hr; format: functional; how it was run: as §1
Rattus norvegicus [8] = test: Percent inhibition of caster oil induced diarrhea in rats at a dose of 10 mg/kg peroral administration after 6 hours; format: functional; settings: for Inhibition: 10 mg/kg; for inhibition in vivo at 10 mg/kg: Rattus norvegicus, 6 h
Rattus norvegicus [9] = test: Cardiovascular activity in normotensive rats at a dose of 30 mg/kg oral administration after 4 hr; format: functional; how it was run: as §1
Rattus norvegicus [10] = test: Cardiovascular activity in normotensive rats at a dose of 30 mg/kg oral administration after 1 hr; format: functional; how it was run: as §1
Rattus norvegicus [11] = test: Cardiovascular activity in normotensive rats after oral administration of 30 mg/kg after 6 hr; format: functional; how it was run: as §1
Rattus norvegicus [12] = test: Percent inhibition of caster oil induced diarrhea in rats at a dose of 30 mg/kg peroral administration after 6 hours; format: functional; settings: for inhibition in vivo at 30 mg/kg: Rattus norvegicus, 6 h
Rattus norvegicus [13] = test: Cardiovascular activity in normotensive rats after oral administration of 30 mg/kg after 4 hr; format: functional; how it was run: as §1
Rattus norvegicus [14] = test: Percent inhibition of caster oil induced diarrhea in rats at a dose of 30 mg/kg peroral administration after 2 hours; NS=Not significant; format: functional, organism-based; parameters: dose 30 mg/kg
Rattus norvegicus [15] = test: Percent inhibition of caster oil induced diarrhea in rats at a dose of 1 mg/kg peroral administration after 2 hours; format: functional; settings: route oral
Rattus norvegicus [16] = test: Percent inhibition of caster oil induced diarrhea in rats at a dose of 3 mg/kg peroral administration after 2 hours; format: functional; settings: route oral
Rattus norvegicus [17] = test: The compound was tested for cardiovascular activity in normotensive rats after oral administration of 30 mg/kg after 1 hr; format: functional, Heart; how it was run: as §1
Rattus norvegicus [18] = test: Percent inhibition of caster oil induced diarrhea in rats at a dose of 1 mg/kg peroral administration after 6 hours; NS=Not significant; format: functional, organism-based; parameters: dose 1 mg/kg
Rattus norvegicus [19] = test: Percent inhibition of caster oil induced diarrhea in rats at a dose of 3 mg/kg peroral administration after 6 hours; NS=Not significant; format: functional, organism-based; parameters: dose 3 mg/kg
Rattus norvegicus [20] = test: Percent inhibition of caster oil induced diarrhea in rats at a dose of 3 mg/kg peroral administration after 6 hr; NS=Not significant; format: functional, organism-based; parameters: dose 3 mg/kg
Rattus norvegicus [21] = test: Percent inhibition of caster oil induced diarrhea in rats at a dose of 1 mg/kg peroral administration after 6 hr; NS=Not significant; format: functional, organism-based; parameters: dose 1 mg/kg
Rattus norvegicus [22] = test: Percent inhibition of caster oil induced diarrhea in rats at a dose of 1 mg/kg peroral administration after 2 hours; NS=Not significant; format: functional, organism-based; parameters: dose 1 mg/kg
Rattus norvegicus [23] = test: Percent inhibition of caster oil induced diarrhea in rats at a dose of 1 mg/kg peroral administration after 6 hr; format: functional; settings: route oral
Rattus norvegicus [24] = test: Percent inhibition of caster oil induced diarrhea in rats at a dose of 1 mg/kg peroral administration after 2 hr; format: functional; settings: route oral
Rattus norvegicus [25] = test: Percent inhibition of caster oil induced diarrhea in rats after 2 hours at 1 mg/kg of dose after peroral administration; NS=Not significant; format: functional, organism-based; parameters: dose 1 mg/kg
Rattus norvegicus [26] = test: Percent inhibition of caster oil induced diarrhea in rats after 6 hours at 3 mg/kg of dose after peroral administration; NS=Not significant; format: functional, organism-based; parameters: dose 3 mg/kg
Rattus norvegicus [27] = test: Percent inhibition of caster oil induced diarrhea in rats after 6 hours at 1 mg/kg of dose after peroral administration; NS=Not significant; format: functional, organism-based; parameters: dose 1 mg/kg
Rattus norvegicus [28] = test: Percent inhibition of caster oil induced diarrhea in rats after 2 hours at 3 mg/kg of dose after peroral administration; format: functional; settings: route oral
Rattus norvegicus [29] = test: Cardiovascular activity in normotensive rats after oral administration of 30 mg/kg aof the compound after 1 hr; format: functional; how it was run: as §2
Rattus norvegicus [30] = test: Percent inhibition of caster oil induced diarrhea in rats at a dose of 3 mg/kg peroral administration after 2 hr; format: functional; settings: route oral
How it was run: (§3)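 Male rats housed singly on wide-mesh grids, food-deprived overnight, water free; groups of six dosed orally in 0.3% hydroxymethylcellulose/0.9% saline (10 mL/kg) or vehicle. Castor oil 1 mL orally 1 h later. Feces collected on preweighed papers and weighed at 2 and 6 h after castor oil; output expressed as percentage of vehicle group.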

Rattus norvegicus [31] = test: Percent inhibition of caster oil induced diarrhea in rats at a dose of 3 mg/kg peroral administration after 6 hr; format: functional; settings: route oral; how it was run: as §3

SMILES: CC1C=C[C@@H](C)N1CC(=O)NC1=NCCN1 (stereo partly specified)
- inhibition in vivo at 30 mg/kg (Rattus norvegicus [1]): 35%
- inhibition (Rattus norvegicus [2]): inactive

SMILES: C/N=C(\N)NC(=O)CN1C(C)C=C[C@H]1C (stereo partly specified)
- inhibition in vivo at 30 mg/kg (Rattus norvegicus [1]): 88%
- inhibition (Rattus norvegicus [2]): inactive

SMILES: Cc1ccc(C)n1CC(=O)N=C(N)N.Cl
- Systolic blood pressure (Rattus norvegicus [3]): 159 mmHg
- inhibition in vivo at 10 mg/kg (Rattus norvegicus [4]): 100%
- Systolic blood pressure (Rattus norvegicus [5]): 193 mmHg
- Heart rate (Rattus norvegicus [6]): 242 beats min-1
- Heart rate (Rattus norvegicus [7]): 218 beats min-1
- Inhibition (Rattus norvegicus [8]; route oral): 75% and 97%
- Heart rate (Rattus norvegicus [9]): 218 beats min-1
- Heart rate (Rattus norvegicus [10]): 175 beats min-1
- Systolic blood pressure (Rattus norvegicus [11]): 138 mmHg
- inhibition in vivo at 30 mg/kg (Rattus norvegicus [1]): 96%
- inhibition in vivo at 30 mg/kg (Rattus norvegicus [12]; po): 96%
- Systolic blood pressure (Rattus norvegicus [13]): 163 mmHg

SMILES: CC1C=C[C@@H](C)N1C(=O)C(=O)N=C(N)N (stereo partly specified)
- inhibition (Rattus norvegicus [14]): inactive
- inhibition (Rattus norvegicus [2]): inactive

SMILES: CC1C=C[C@@H](C)N1C(C)C(=O)N=C(N)N (stereo partly specified)
- inhibition (Rattus norvegicus [14]): inactive
- inhibition (Rattus norvegicus [2]): inactive

SMILES: CC1C=C[C@@H](C)N1CCC(=O)N=C(N)N (stereo partly specified)
- inhibition (Rattus norvegicus [14]): inactive
- inhibition (Rattus norvegicus [2]): inactive

SMILES: CC1C=C[C@@H](C)N1CCN=C(N)N (stereo partly specified)
- inhibition (Rattus norvegicus [14]): inactive
- inhibition (Rattus norvegicus [2]): inactive

SMILES: CC1CC[C@@H](C)N1CC(=O)N=C(N)N (stereo partly specified)
- inhibition (Rattus norvegicus [14]): inactive
- inhibition (Rattus norvegicus [2]): inactive

SMILES: CC1C=C[C@@H](C)N1CC(=O)N=C(N)N.Cl.Cl (stereo in doubt; 2)
- Heart rate (Rattus norvegicus [3]): 373 beats min-1
- Systolic blood pressure (Rattus norvegicus [3]): 137 mmHg
- inhibition in vivo at 1 mg/kg (Rattus norvegicus [15]): 92%
- inhibition in vivo at 10 mg/kg (Rattus norvegicus [4]): 100%
- Systolic blood pressure (Rattus norvegicus [5]): 133 mmHg
- Inhibition (Rattus norvegicus [8]; route oral): 86%
- Heart rate (Rattus norvegicus [11]): 443 beats min-1
- Systolic blood pressure (Rattus norvegicus [11]): 134 mmHg
- inhibition in vivo at 3 mg/kg (Rattus norvegicus [16]): 100%
- inhibition in vivo at 30 mg/kg (Rattus norvegicus [1]): 100%
- inhibition in vivo at 30 mg/kg (Rattus norvegicus [12]; po): 99%
- Heart rate (Rattus norvegicus [17]): 395 beats min-1
- Heart rate (Rattus norvegicus [13]): 418 beats min-1
- Systolic blood pressure (Rattus norvegicus [13]): 133 mmHg

SMILES: CC1C=C[C@@H](C)N1CC(=O)N=C(N)N (stereo in doubt; 2)
- inhibition (Rattus norvegicus [18]): inactive
- inhibition (Rattus norvegicus [19]): Not siginificant

SMILES: CC1C=C[C@@H](C)N1CC(=O)N=C(N)N.Cl.Cl (stereo in doubt; 10)
- Inhibition (Rattus norvegicus [8]; route oral): 52%
- inhibition in vivo at 3 mg/kg (Rattus norvegicus [16]): 100%

SMILES: CC1C=C[C@@H](C)N1CC(=O)N=C(N)N (stereo in doubt; 10)
- inhibition (Rattus norvegicus [20]): inactive
- inhibition (Rattus norvegicus [21]): inactive
- inhibition (Rattus norvegicus [22]): inactive

SMILES: CC1C=C[C@@H](C)N1CC(=O)N=C(N)N.Cl.Cl (stereo in doubt; 11)
- Inhibition (Rattus norvegicus [8]; route oral): 45%
- inhibition in vivo at 1 mg/kg (Rattus norvegicus [23]): 46%
- Inhibition (Rattus norvegicus [12]; route oral, 30 mg/kg): 100%
- inhibition in vivo at 1 mg/kg (Rattus norvegicus [24]): 100%

SMILES: CNC(=N)NC(=O)Nc1c(C)cccc1C [LIDAMIDINE]
- inhibition (Rattus norvegicus [25]): inactive
- Heart rate (Rattus norvegicus [3]): 241 beats min-1
- Systolic blood pressure (Rattus norvegicus [3]): 132 mmHg
- inhibition (Rattus norvegicus [26]): inactive
- inhibition in vivo at 10 mg/kg (Rattus norvegicus [4]): 100%
- Heart rate (Rattus norvegicus [5]): 263 beats min-1
- Systolic blood pressure (Rattus norvegicus [5]): 123 mmHg
- inhibition in vivo at 10 mg/kg (Rattus norvegicus [8]; po): 68%
- Heart rate (Rattus norvegicus [11]): 298 beats min-1
- Systolic blood pressure (Rattus norvegicus [11]): 131 mmHg
- inhibition (Rattus norvegicus [27]): inactive
- inhibition in vivo at 30 mg/kg (Rattus norvegicus [1]): 100%
- inhibition in vivo at 30 mg/kg (Rattus norvegicus [12]; po): 100%
- inhibition in vivo at 3 mg/kg (Rattus norvegicus [28]): 100%
- Heart rate (Rattus norvegicus [13]): 261 beats min-1
- Systolic blood pressure (Rattus norvegicus [13]): 126 mmHg

SMILES: CN(C)C(=O)C(CCN1CCC(O)(c2ccc(Cl)cc2)CC1)(c1ccccc1)c1ccccc1 [LOPERAMIDE]
- Heart rate (Rattus norvegicus [3]): 290 beats min-1
- Systolic blood pressure (Rattus norvegicus [3]): 117 mmHg
- inhibition in vivo at 10 mg/kg (Rattus norvegicus [4]): 100%
- Heart rate (Rattus norvegicus [5]): 278 beats min-1
- inhibition in vivo at 10 mg/kg (Rattus norvegicus [8]; route oral): 99%
- Systolic blood pressure (Rattus norvegicus [29]): 119 mmHg
- Heart rate (Rattus norvegicus [11]): 360 beats min-1
- Systolic blood pressure (Rattus norvegicus [11]): 125 mmHg
- inhibition in vivo at 3 mg/kg (Rattus norvegicus [30]): 96%
- inhibition in vivo at 30 mg/kg (Rattus norvegicus [1]): 98%
- inhibition in vivo at 30 mg/kg (Rattus norvegicus [12]; route oral): 97%
- inhibition in vivo at 3 mg/kg (Rattus norvegicus [31]): 77%
- Heart rate (Rattus norvegicus [13]): 324 beats min-1
- Systolic blood pressure (Rattus norvegicus [13]): 124 mmHg
